Legend:
[1] = target: Angiotensin-converting enzyme 2 (Homo sapiens, UniProt Q9BYF1); assay: Inhibition of his-tagged SARS-COV2 S-RBD binding to C-terminal Fc-tagged human ACE2 expressed in HEK293 cells incubated for 2 hrs by Alphascreen assay; type: cell-based
How it was run: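 ACE2-Fc (2 nM) with His-tagged spike RBD, Wuhan variant (5 nM), plus protein A acceptor and nickel chelate donor beads (5 μg/mL each), in 20 mM Tris pH 7.4, 150 mM KCl, 0.05% CHAPS. Compounds added from 100× DMSO dilutions, in duplicate. 2 h at room temperature, then luminescence read. 100% = signal without RBD; 0% = both proteins plus DMSO.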

[2] = target: Programmed cell death protein 1/Programmed cell death 1 ligand 1 (Homo sapiens, UniProt Q15116+Q9NZQ7); assay: Inhibition of C-terminal his tagged human PD-1/human Fc tagged PDL-1 interaction expressed in HEK293 cells incubated for 2 hrs AlphaScreen assay; type: cell-based
Homo sapiens = species on record: Homo sapiens; assay: Selectivity index, ratio of IC50 for his tagged human PD-1/human Fc tagged PDL-1 interaction to IC50 for his-tagged FC tagged SARS-COV2 S-RBD binding to ACE2 (unknown origin)

Sequence of Programmed cell death protein 1/Programmed cell death 1 ligand 1 (Q15116 whole entry): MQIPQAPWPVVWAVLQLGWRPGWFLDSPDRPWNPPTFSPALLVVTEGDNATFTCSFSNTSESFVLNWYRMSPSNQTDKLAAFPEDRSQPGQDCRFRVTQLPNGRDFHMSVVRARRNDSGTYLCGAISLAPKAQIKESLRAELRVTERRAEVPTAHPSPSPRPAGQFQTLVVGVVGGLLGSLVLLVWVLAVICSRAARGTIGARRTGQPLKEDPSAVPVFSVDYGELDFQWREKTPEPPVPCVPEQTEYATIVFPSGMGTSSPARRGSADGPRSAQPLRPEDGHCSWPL
Sequence of Programmed cell death protein 1/Programmed cell death 1 ligand 1 (Q9NZQ7 whole entry): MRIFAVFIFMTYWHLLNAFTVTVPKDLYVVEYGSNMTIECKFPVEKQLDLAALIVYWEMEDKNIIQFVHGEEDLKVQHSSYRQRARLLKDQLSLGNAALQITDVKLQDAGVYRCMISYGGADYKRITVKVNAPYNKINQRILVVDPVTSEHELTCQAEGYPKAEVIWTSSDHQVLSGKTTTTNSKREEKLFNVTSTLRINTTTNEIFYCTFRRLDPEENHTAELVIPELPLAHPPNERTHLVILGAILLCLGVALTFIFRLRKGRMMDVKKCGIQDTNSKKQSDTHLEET
Sequence of Angiotensin-converting enzyme 2 (Q9BYF1 whole entry): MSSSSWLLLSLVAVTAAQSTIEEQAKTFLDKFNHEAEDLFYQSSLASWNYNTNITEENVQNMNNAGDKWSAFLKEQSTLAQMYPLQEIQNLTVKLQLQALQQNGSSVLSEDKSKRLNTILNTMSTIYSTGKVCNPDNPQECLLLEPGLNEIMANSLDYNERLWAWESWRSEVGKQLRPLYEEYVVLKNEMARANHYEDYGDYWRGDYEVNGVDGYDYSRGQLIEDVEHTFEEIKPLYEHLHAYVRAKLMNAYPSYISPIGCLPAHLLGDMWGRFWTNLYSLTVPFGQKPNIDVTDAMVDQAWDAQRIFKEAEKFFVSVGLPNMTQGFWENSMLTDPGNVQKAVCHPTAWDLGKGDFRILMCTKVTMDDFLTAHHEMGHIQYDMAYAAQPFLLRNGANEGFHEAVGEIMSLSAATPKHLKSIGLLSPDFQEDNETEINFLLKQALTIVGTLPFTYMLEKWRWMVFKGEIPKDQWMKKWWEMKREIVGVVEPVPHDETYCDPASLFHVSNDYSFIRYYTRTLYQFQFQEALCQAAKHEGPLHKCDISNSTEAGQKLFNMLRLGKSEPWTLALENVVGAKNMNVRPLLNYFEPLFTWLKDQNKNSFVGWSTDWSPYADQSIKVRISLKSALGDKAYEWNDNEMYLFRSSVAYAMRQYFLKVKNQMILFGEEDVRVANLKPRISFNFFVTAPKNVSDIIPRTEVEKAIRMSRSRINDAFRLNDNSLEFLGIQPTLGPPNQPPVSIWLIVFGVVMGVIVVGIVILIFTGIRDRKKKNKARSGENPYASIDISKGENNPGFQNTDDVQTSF

Compound `Oc1ccc([C@@H]2c3c(O)cc(O)cc3[C@@H]3c4c(cc(O)cc4[C@H]2[C@@H]2c4cc(O)cc5c4[C@@H](c4cc(O)cc(O)c4[C@H]2c2ccc(O)cc2)[C@H](c2ccc(O)cc2)O5)O[C@H]3c2ccc(O)cc2)cc1` has an IC50 [1] of 0.25 µM.

In the case of `COc1cc(OC(C)=O)c(-c2c(OC(C)=O)cc(OC)c3c2C=C[C@](C)(CCC2=C(C)CCCC2(C)C)O3)c2c1O[C@](C)(CCC1=C(C)CCCC1(C)C)C=C2`, the IC50 [1] is reported as 7.3 µM, the IC50 [2] is reported as 37 µM and the Ratio IC50 (Homo sapiens) is reported as 5.

With `COc1cc(O)c(-c2c(O)cc(OC)c3c2C=C[C@](C)(CCC2=C(C)CCCC2(C)C)O3)c2c1O[C@](C)(CCC1=C(C)CCCC1(C)C)C=C2` the IC50 [1] was 1 µM, the IC50 [2] was 6 µM and the Ratio IC50 (Homo sapiens) was 5.9.

Work on `COc1cc(OC(C)=O)c(-c2c(OC(C)=O)cc(OC)c3c2C=C[C@@](C)(CCC2=C(C)CCCC2(C)C)O3)c2c1O[C@](C)(CCC1=C(C)CCCC1(C)C)C=C2` yielded an IC50 [1] of 65 µM and an IC50 [2] of over 50 µM.

For `COc1cc(OC(C)=O)cc2c1OC(C)(CCC1=C(C)CCCC1(C)C)C=C2` (configuration not stated), the IC50 [1] was 63 µM, the IC50 [2] was 66 µM and the Ratio IC50 (Homo sapiens) was 1.
